High-throughput results as filed in PubChem BioAssay.
This is a sample that favours compounds with a hit; in the whole collection about 3.6% have one here.
pPAFAH inh: inhibitors of human plasma PAF acetylhydrolase (pPAFAH) | recombinant pPAFAH, FP-rhodamine probe fluorescence polarization | AID 463082 | inhibition, % at 3.39 µM | hit rate 1.5% among 330,000 | Q13093;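 active means inhibition above the mean inhibition across the screen plus 3 SD, cut at about 25% in these data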;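 further: inhibitors block binding of the rhodamine activity-based probe so polarization drops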
PAFAH1B2 FP inh: PAFAH1B2 (human) inhibition; recombinant PAFAH1B2, FP-rhodamine activity probe, fluorescence polarization; P68402; hit rate 1.2% among 340,000; inhibition, % at 3.39 µM;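 active means inhibition above the mean of all tested compounds plus 3 SD, cut at about 24% in these data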
Target sequence (P68402 whole entry, looked up): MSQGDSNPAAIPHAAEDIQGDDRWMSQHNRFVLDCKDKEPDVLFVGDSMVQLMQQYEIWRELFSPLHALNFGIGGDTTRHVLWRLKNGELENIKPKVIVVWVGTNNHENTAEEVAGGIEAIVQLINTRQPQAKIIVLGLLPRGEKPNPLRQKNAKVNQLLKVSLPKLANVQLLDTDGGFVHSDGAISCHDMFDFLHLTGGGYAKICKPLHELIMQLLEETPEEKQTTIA
IMP-1 inh-1: inhibitors of Pseudomonas aeruginosa IMP-1 metallo-beta-lactamase | hit rate 0.45% among 290,000 | AID 1556 | inhibition, % at 5.6 µM | purified IMP-1, nitrocefin hydrolysis, epi-absorbance fluorescence;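 active means inhibition above the mean plus 3 SD of all compounds in the same screening run, cut at about 4.5% in these data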
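Assay system: purified recombinant IMP-1 beta-lactamase. Input: IMP-1 0.2 nM before substrate addition. Buffer or medium: Zinc- and detergent-supplemented HEPES buffer, pH 7.1. Schedule: 25 °C, 15 min preincubation, 25 min reaction. Signal: Epi-absorbance fluorescence, 480 nm excitation, 530 nm emission. Evaluation: percent inhibition from optical density relative to buffer-blank wells.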
VIM-2 inh: inhibitors of Pseudomonas aeruginosa VIM-2 metallo-beta-lactamase | purified VIM-2, nitrocefin hydrolysis, epi-absorbance fluorescence | inhibition, % at 5.6 µM | hit rate 0.89% among 290,000 | AID 1527;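 active means inhibition above the mean of all tested compounds plus 3 SD, cutoff set per screening run, cut at about 7.5% in these data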;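 further: red hydrolysis product quenches plate fluorescence so inhibitors raise well fluorescence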
PAFAH1B3 FP inh: PAFAH1B3 (human) inhibition. inhibition, % at 3.39 µM. Q15102. recombinant PAFAH1B3, FP-rhodamine probe, fluorescence polarization. hit rate 0.28% among 340,000;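 active means inhibition above the screen-wide average of all tested compounds plus 3 SD, cut at about 25% in these data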
Target sequence (Q15102 whole entry, looked up): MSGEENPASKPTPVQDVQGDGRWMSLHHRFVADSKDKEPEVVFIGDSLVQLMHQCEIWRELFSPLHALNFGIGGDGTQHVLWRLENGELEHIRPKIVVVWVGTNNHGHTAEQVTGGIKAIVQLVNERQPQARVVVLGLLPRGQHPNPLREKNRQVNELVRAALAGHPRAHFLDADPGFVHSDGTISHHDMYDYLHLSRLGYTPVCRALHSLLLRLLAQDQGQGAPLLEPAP
PAFAH2 FP inh: inhibitors of human PAFAH2 | Q99487 | recombinant PAFAH2, FP-rhodamine activity probe, fluorescence polarization | inhibition, % at 3.39 µM | hit rate 0.99% among 340,000 | AID 492956;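 active means inhibition above the mean over all tested compounds plus 3 SD, cut at about 30% in these data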;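 further: inhibitors block probe labeling of enzyme so polarization drops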
IMP-1 inh-2: IMP-1 inhibition, counter-screen for VIM-2 inhibitors. shares compounds with VIM-2 inh. purified IMP-1, nitrocefin hydrolysis, epi-absorbance fluorescence. inhibition, % at 5.6 µM. 1,300 tested, under 10 active. AID 1856; call rule not given here
VIM-2 FRET inh: counter-screen for VIM-2 inhibitors: epi-absorbance artifacts via FRET | purified VIM-2, CCF2 FRET substrate hydrolysis | AID 1857 | inhibition, % at 5.6 µM | hit rate 23% among 1,300 | shares compounds with VIM-2 inh;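 active means inhibition above the mean of all tested compounds plus 3 SD, cut at about 19% in these data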
TEM-1 counter: TEM-1 inhibition, counter-screen for VIM-2 inhibitors | shares compounds with VIM-2 inh | Purified TEM-1, nitrocefin hydrolysis, epi-absorbance fluorescence | hit rate 3% among 1,300 | inhibition, % at 5.6 µM | AID 1866;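 active means inhibition above that campaign's mean inhibition plus 3 SD, cut at about 0.46% in these data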
VIM-2 confirm 2: confirmation of P. aeruginosa VIM-2 metallo-beta-lactamase inhibitors; purified VIM-2, nitrocefin hydrolysis, epi-absorbance; shares compounds with VIM-2 inh; hit rate 96% among 1,300; inhibition, % at 5.6 µM; AID 2187;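 active means inhibition of the VIM-2 beta-lactamase enzyme above about 11% from the earlier first-round screen, limit read from the data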
Large screens that a line does not name were inactive (follow-up assays come after a bar, where shown).

COCc1cc(C2SCC(=O)Nc3c2c(=O)[nH]n3C(C)C)ccc1OC (configuration not stated)	none
CC1CC(OP(O)(=S)c2ccc(N(C)C)cc2NC(=O)c2cccs2)CC(C)(C)C1 (configuration not stated)	PAFAH1B2 FP inh 40
COC(=O)C1C2CC[C@@H](CC1OC(=O)c1ccccc1)N2 (some centres not stated)	none (no result: IMP-1 inh-1, VIM-2 inh)
Cc1ccc(/C=C2/Sc3ccc(C(=O)N4CCC5(CC4)OCCO5)cc3NC2=O)cc1	none
CCOc1ccc(N2C(=O)NC(=O)/C(=C\c3cc(OC)c(OC)cc3[N+](=O)[O-])C2=O)cc1	none
CCCCCCC[n+]1ccc(-c2cc[n+](CCCCCCC)cc2)cc1	IMP-1 inh-1 5.0
COC(=O)N(c1ccccc1)P(=O)(Oc1ccccc1)Oc1ccccc1	none
O=C1NC(=S)N(Cc2ccco2)C(=O)/C1=C\c1cccs1	IMP-1 inh-1 5.1 (no result: pPAFAH inh, PAFAH1B2 FP inh, PAFAH1B3 FP inh, PAFAH2 FP inh)
Cc1cc(C=C2C(=O)N(C)C(=S)N(C)C2=O)c(C)n1-c1ccncc1	IMP-1 inh-1 18 (no result: PAFAH1B2 FP inh, PAFAH1B3 FP inh, PAFAH2 FP inh)
COC(=O)C1=C(c2cccc(NC(C)=O)c2)C[C@@H]2CC[C@H]1N2C	none (no result: IMP-1 inh-1, VIM-2 inh)
CCCC(C)n1[nH]c(=O)c2c1NC(=O)CSC2c1ccc(OC)cc1 (configuration not stated)	pPAFAH inh 28
Cc1ccc(-c2nc3ccc(Cl)cc3n2OC(=O)N(C)C)cc1	PAFAH1B2 FP inh 62
CC(=O)N(C)CC#CCN1CCCC(CO)C1 (configuration not stated)	none (no result: IMP-1 inh-1, VIM-2 inh)
CC12CCC(=O)CC1CCC1C2C(=O)CC2(C)C1CCC2(C)O (configuration not stated)	none (no result: pPAFAH inh, IMP-1 inh-1, VIM-2 inh)
Cn1c(O)c(/C=C2\N=c3ccccc3=C2CCNC(=S)NC2CC2)c(=O)n(C)c1=O	PAFAH1B2 FP inh 56
CN(C)[C@@H]1C(=O)C(C(N)=O)=C(O)[C@@]2(O)C(=O)C3=C(O)c4c(O)ccc(Cl)c4[C@@](C)(O)[C@H]3C[C@@H]12	pPAFAH inh 30
CCOC(=O)c1c(-n2c(C)cc(C=C3C(=O)NC(=S)NC3=O)c2C)sc2c1CCCC2	pPAFAH inh 25
CCOc1ccc(-n2c(O)c(C=Nc3ccc(N(CC)CC)cc3)c(=O)[nH]c2=O)cc1	none
CCN1C(=O)C(=C/C=C/c2ccco2)C(=O)N(CC)C1=S	IMP-1 inh-1 5.8
Cc1cccc(C(O)(C(=O)O)c2ccccc2)c1 (configuration not stated)	none (no result: pPAFAH inh, IMP-1 inh-1, VIM-2 inh)
O=c1[nH]c(=S)n(CCC2=CCCCC2)c(O)c1/C=N/Nc1ccccc1	PAFAH1B2 FP inh 35
CN1CCC(N(C)c2nc(-c3ccccc3)nc3ccccc23)CC1	VIM-2 inh 21 | IMP-1 inh-2 inactive | VIM-2 FRET inh inactive | TEM-1 counter inactive | VIM-2 confirm 2 33
CCCOc1ccccc1C1SCC(=O)Nc2c1c(=O)[nH]n2C(C)CCC (configuration not stated)	VIM-2 inh 8.7
COc1ccc(N2C(=O)NC(=O)/C(=C/c3ccc(N4CCOCC4)cc3)C2=O)cc1	none (no result: PAFAH1B2 FP inh, PAFAH1B3 FP inh, PAFAH2 FP inh)
ClC(Cl)=C(c1ccc(Cl)cc1)c1ccc(Cl)cc1	PAFAH1B2 FP inh 25 (no result: IMP-1 inh-1, VIM-2 inh)
O=C1NC(=O)N(c2ccccc2)C(=O)/C1=C/c1coc2ccc(O)cc2c1=O	none
CC(=O)Nc1cc(C(=O)N2CCC3(CC2)OCCO3)ccc1S(=O)(=O)c1ccc(C)cc1	none
CCC(COC(=O)c1cc(OC)c(OC)c(OC)c1)(c1ccccc1)N(C)C (configuration not stated)	IMP-1 inh-1 41
CCn1ccnc1CN1CCCC(C(=O)c2ccc(SC)cc2)C1 (configuration not stated)	none
NP(=O)(Oc1ccccc1Cl)Oc1ccccc1Cl	PAFAH1B2 FP inh 24
Cc1cccc(-n2c(O)c(C)c(=O)[nH]c2=S)c1	none (no result: pPAFAH inh)
